Laboratory results from ChEMBL document CHEMBL4219174, “Synthesis and evaluation of 2,9-disubstituted 8-phenylthio/phenylsulfinyl-9H-purine as new EGFR inhibitors” (Bioorg Med Chem, 2018).
pIC50: −log10 of the molar value. Active and inactive are the calls of the source. The rule behind the calls is not given here.

What was measured:
[1] = tested on: HCC827; experiment: Antiproliferative activity against human HCC827 cells after 72 hrs by MTT assay; assay type: functional, cell-based; details: HCC827, 72 h
[2] = tested on: NCI-H1975; experiment: Antiproliferative activity against human NCI-H1975 cells after 72 hrs by MTT assay; assay type: functional, cell-based; details: NCI-H1975, 72 h
[3] = tested on: A549; experiment: Antiproliferative activity against human A549 cells after 72 hrs by MTT assay; assay type: functional, cell-based; details: A549, 72 h
[4] = Selectivity ratio of IC50 for human NCI-H1975 cells to IC50 for human HCC827 cells; assay type: functional
[5] = Selectivity ratio of IC50 for human A549 cells to IC50 for human HCC827 cells; assay type: functional
[6] = molecular target: T1, Epidermal growth factor receptor (Homo sapiens, UniProt P00533); experiment: Inhibition of wild type EGFR (unknown origin) using poly (Glu, Tyr) as substrate after 40 mins by kinase-glo plus luminescence assay
[7] = molecular target: Epidermal growth factor receptor (Homo sapiens, UniProt P00533, L858R/T790M); experiment: Inhibition of EGFR L858R/T790M double mutant (unknown origin) using poly (Glu, Tyr) as substrate after 40 mins by kinase-glo plus luminescence assay
[8] = molecular target: Epidermal growth factor receptor (Homo sapiens, UniProt P00533, C797S/L858R/T790M); experiment: Inhibition of EGFR L858R/T790M/C797S triple mutant (unknown origin) using poly (Glu, Tyr) as substrate after 40 mins by kinase-glo plus luminescence assay
[9] = tested on: HCC827; experiment: Antiproliferative activity against human HCC827 cells at 1 uM after 72 hrs by MTT assay relative to control; assay type: functional; details: for Emax at 1 µM: Homo sapiens, HCC827, 72 h
Summary of the method: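 Human lung carcinoma HCC827 cells (EGFR Del E746-A750) were tested by MTT colorimetric assay, with gefitinib and AZD9291 as positive controls. The read-out was percent growth inhibition at a single fixed concentration.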

[10] = molecular target: T1, Epidermal growth factor receptor; experiment: Inhibition of EGFR auto-phosphorylation in human HCC827 cells after 8 hrs by Western blot analysis; assay type: cell-based
[11] = tested on: HCC827; experiment: Anti-tumor activity against human HCC827 cells xenografted in nude Balb/c mouse assessed as tumor growth inhibition at 5 mg/kg, po administered once daily for 20 days measured once in three days till day 21; assay type: functional, organism-based
Summary of the method: (§1)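 HCC827 (EGFR Del E746-A750) xenografts in nude mice, n = 6 per group. Oral dosing at 1 or 5 mg/kg once daily for 20 days, compared against a vehicle group. Read-outs were tumor growth curves and body weight over the treatment period, plus final tumor weight after 20 days. Significance was tested vs vehicle.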

[12] = tested on: Mus musculus; experiment: Toxicity in nude Balb/c mouse xenografted with human HCC827 cells assessed as increase in body weight at 5 mg/kg, po administered once daily for 20 days measured every day till day 21; assay type: organism-based; details: in vivo, 480 h; summary of the method: as §1

T1 sequence (P00533 whole entry): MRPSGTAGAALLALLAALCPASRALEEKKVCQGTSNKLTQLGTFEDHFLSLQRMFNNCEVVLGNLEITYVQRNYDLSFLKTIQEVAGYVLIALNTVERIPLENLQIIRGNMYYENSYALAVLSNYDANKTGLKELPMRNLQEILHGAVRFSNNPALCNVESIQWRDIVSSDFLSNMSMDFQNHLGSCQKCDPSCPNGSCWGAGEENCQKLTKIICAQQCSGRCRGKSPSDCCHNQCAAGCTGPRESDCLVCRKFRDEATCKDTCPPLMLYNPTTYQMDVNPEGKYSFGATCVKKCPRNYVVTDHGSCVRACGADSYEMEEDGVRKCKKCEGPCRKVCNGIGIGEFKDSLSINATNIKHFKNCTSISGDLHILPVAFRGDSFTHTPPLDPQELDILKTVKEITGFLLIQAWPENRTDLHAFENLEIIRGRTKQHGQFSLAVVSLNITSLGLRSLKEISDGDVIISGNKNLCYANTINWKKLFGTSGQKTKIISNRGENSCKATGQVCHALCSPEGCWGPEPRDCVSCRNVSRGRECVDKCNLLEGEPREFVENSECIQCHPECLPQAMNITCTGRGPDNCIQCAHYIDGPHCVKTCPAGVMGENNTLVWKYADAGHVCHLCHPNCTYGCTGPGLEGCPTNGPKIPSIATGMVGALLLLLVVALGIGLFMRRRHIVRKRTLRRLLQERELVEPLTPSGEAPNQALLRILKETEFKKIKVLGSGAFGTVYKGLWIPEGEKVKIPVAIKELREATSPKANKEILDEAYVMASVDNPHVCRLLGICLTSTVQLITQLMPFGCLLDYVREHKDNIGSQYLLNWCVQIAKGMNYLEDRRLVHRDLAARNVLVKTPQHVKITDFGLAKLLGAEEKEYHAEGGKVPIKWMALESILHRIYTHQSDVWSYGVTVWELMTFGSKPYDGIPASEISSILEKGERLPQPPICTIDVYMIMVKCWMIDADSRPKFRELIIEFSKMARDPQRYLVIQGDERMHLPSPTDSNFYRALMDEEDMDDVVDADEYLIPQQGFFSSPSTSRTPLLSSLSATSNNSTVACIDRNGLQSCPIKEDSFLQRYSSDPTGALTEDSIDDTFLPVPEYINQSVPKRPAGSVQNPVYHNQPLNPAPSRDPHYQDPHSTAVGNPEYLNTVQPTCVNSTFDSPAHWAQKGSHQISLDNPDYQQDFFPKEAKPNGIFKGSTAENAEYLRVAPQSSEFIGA
Chain of Epidermal growth factor receptor (Homo sapiens, UniProt P00533, C797S/L858R/T790M) (P00533 25-1210 T790M/C797S/L858R limits assumed): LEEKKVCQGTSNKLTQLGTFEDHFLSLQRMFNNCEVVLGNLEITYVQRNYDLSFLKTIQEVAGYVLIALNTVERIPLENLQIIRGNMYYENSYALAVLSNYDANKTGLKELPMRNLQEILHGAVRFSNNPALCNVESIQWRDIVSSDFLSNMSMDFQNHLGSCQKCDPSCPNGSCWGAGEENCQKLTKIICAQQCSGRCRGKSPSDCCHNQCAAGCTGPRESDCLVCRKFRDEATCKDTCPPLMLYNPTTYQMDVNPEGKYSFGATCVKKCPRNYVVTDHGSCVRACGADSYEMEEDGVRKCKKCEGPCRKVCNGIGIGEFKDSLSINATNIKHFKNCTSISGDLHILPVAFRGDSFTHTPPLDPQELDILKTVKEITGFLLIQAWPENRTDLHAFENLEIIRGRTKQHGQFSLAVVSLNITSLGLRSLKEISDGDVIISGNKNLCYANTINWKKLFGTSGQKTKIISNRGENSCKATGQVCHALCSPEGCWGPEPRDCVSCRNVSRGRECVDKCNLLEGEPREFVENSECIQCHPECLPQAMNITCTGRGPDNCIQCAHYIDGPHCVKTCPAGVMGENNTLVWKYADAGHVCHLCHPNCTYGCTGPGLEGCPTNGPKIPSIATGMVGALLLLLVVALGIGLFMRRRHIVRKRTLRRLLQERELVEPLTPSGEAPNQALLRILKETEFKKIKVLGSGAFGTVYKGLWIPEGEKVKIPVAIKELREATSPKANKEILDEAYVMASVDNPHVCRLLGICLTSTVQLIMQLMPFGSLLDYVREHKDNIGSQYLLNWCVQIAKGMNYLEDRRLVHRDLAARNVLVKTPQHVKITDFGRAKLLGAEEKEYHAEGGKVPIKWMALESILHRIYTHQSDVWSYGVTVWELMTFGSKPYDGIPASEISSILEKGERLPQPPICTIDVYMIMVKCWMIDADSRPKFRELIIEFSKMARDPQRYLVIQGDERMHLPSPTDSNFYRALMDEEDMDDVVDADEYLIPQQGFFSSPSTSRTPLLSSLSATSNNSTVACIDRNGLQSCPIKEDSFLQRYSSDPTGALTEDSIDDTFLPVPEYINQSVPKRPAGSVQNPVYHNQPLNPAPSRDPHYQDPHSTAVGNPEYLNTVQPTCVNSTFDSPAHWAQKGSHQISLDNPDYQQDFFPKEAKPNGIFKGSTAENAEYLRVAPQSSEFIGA
Chain of Epidermal growth factor receptor (Homo sapiens, UniProt P00533, L858R/T790M) (P00533 25-1210 T790M/L858R limits assumed): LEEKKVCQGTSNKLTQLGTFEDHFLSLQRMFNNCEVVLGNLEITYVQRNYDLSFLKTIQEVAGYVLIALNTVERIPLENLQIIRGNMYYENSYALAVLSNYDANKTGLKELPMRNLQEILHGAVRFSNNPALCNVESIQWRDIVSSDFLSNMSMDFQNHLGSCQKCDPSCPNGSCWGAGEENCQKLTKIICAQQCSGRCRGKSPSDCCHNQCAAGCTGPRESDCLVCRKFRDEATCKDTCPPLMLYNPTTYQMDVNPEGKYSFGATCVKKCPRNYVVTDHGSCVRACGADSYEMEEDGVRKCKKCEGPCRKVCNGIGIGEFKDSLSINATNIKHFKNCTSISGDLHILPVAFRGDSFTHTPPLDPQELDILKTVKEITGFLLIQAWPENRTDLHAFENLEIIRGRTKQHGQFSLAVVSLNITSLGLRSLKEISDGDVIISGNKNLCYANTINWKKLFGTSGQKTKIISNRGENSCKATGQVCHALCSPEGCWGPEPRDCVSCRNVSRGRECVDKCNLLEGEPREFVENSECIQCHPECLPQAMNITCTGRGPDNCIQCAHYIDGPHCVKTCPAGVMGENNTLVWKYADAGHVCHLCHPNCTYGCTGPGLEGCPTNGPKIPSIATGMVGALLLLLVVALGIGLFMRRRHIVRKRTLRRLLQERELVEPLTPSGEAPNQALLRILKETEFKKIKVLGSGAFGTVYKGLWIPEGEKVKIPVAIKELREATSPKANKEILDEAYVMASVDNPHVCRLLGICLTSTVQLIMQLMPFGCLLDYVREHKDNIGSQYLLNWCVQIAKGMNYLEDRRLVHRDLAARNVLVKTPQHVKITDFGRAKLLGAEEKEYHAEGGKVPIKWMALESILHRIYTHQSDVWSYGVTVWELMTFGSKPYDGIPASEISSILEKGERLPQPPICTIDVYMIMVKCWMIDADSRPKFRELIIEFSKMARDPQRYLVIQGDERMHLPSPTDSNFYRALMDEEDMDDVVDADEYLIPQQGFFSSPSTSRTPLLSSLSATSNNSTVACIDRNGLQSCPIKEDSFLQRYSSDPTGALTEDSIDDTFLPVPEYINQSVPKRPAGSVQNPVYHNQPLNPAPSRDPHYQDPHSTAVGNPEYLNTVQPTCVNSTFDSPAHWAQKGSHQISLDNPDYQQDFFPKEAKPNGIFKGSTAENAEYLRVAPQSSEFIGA

Compound	pIC50 [1]	pIC50 [2]	pIC50 [3]	further results
CN(C)C1CCN(c2ccc(Nc3ncc4nc(Sc5ccccc5)n(C5CCOCC5)c4n3)cc2)CC1	7.53	5.30	< 5.00	Ratio IC50 [4]: 170; Ratio IC50 [5]: >340; pIC50 [6]: 8.80; pIC50 [7]: 6.98; pIC50 [8]: 6.48; Emax at 1 µM [9]: 81%; inhibition [10]: Dose-dependent effect; TGI [11]: Active; Activity [12]: Non-Toxic
CC(C)n1c(Sc2ccccc2)nc2cnc(Nc3ccc(N4CCN(C)CC4)cc3)nc21	6.54			
CN1CCN(c2ccc(Nc3ncc4nc(Sc5ccccc5)n(CC5CC5)c4n3)cc2)CC1	6.18			
CN(C)CCOc1ccc(Nc2ncc3nc([S+]([O-])c4ccc(F)cc4)n(C4CCOCC4)c3n2)cc1 (stereo not drawn)	6.26			
CN(C)CCN(C)c1ccc(Nc2ncc3nc(Sc4ccccc4)n(C4CCOCC4)c3n2)cc1	6.30			
CN1CCN(c2ccc(Nc3ncc4nc(SCc5cccnc5)n(C5CCCC5)c4n3)cc2)CC1	6.29			
CN1CCN(c2ccc(Nc3ncc4nc(Sc5ccccc5)n(C5CC5)c4n3)cc2)CC1	6.52			
C=CC(=O)Nc1cc(Nc2nccc(-c3cn(C)c4ccccc34)n2)c(OC)cc1N(C)CCN(C)C [OSIMERTINIB]	7.37 to 7.60	[…]	6.31	Emax [9]: […]
CN1CCN(c2ccc(Nc3ncc4nc([S+]([O-])Cc5cccnc5)n(C5CCCC5)c4n3)cc2)CC1 (stereo not drawn)	5.63			
CN1CCN(c2ccc(Nc3ncc4nc(Nc5ccccc5)n(C5CCCC5)c4n3)cc2)CC1	7.44			Emax at 1 µM [9]: 70%
CN1CCN(c2ccc(Nc3ncc4nc(SCc5cccnc5)n(C5CCOCC5)c4n3)cc2)CC1	6.30			
CN(C)CCOc1ccc(Nc2ncc3nc(Sc4ccccc4)n(C4CCOCC4)c3n2)cc1	7.35	5.02	< 5.00	Ratio IC50 [4]: 217; Ratio IC50 [5]: >226; pIC50 [8]: 6.25; Emax at 1 µM [9]: 78%
CN(C)CCOc1ccc(Nc2ncc3nc(Sc4ccc(F)cc4)n(C4CCOCC4)c3n2)cc1	7.32	5.20	5.31	Ratio IC50 [4]: 131; Ratio IC50 [5]: 101; pIC50 [6]: 8.60; pIC50 [7]: 6.72; pIC50 [8]: 6.94
CN1CCN(c2ccc(Nc3ncc4nc(Sc5ccccc5)n(C5CCCC5)c4n3)cc2)CC1	7.29	5.25	6.63	Ratio IC50 [4]: 109; Ratio IC50 [5]: 5
CN(C)CCOc1ccc(Nc2ncc3nc(Sc4cccc(F)c4)n(C4CCOCC4)c3n2)cc1	7.29	5.56	5.47	Ratio IC50 [4]: 54; Ratio IC50 [5]: 65; pIC50 [8]: 6.09
CC(C)n1c([S+]([O-])c2ccccc2)nc2cnc(Nc3ccc(N4CCN(C)CC4)cc3)nc21 (stereo not drawn)	6.67			
CN1CCN(c2ccc(Nc3ncc4nc(Sc5ccccc5)n([C@H]5CC[C@H](O)CC5)c4n3)cc2)CC1	7.32 to 7.37	5.88	6.37	Ratio IC50 [4]: 31; Ratio IC50 [5]: 10; pIC50 [8]: 6.28
CN1CCN(c2ccc(Nc3ncc4nc(SCc5cccnc5)n(C5CC5)c4n3)cc2)CC1	5.05			

Now from value to compound, other results behind:

pIC50 [1]	pIC50 [2]	pIC50 [3]	Compound	further results
6.08			CN1CCN(c2ccc(Nc3ncc4nc([S+]([O-])c5ccccc5)n(CC5CC5)c4n3)cc2)CC1 (stereo not drawn)	
5.79			CN1CCN(c2ccc(Nc3ncc4nc([S+]([O-])c5ccccc5)n(C5CC5)c4n3)cc2)CC1 (stereo not drawn)	
6.39			CN1CCN(c2ccc(Nc3ncc4nc([S+]([O-])c5ccccc5)n(C5CCOCC5)c4n3)cc2)CC1 (stereo not drawn)	
6.57			CN1CCN(c2ccc(Nc3ncc4nc([S+]([O-])c5ccccc5)n([C@H]5CC[C@H](O)CC5)c4n3)cc2)CC1 (stereo partly drawn)	
7.37	5.65	5.53	CN1CCN(c2ccc(Nc3ncc4nc(Sc5ccccc5)n(C5CCOCC5)c4n3)cc2)CC1	Ratio IC50 [4]: 53; Ratio IC50 [5]: 69; pIC50 [8]: 6.05
6.07			CN1CCC(Oc2ccc(Nc3ncc4nc([S+]([O-])c5ccccc5)n(C5CCOCC5)c4n3)cc2)CC1 (stereo not drawn)	
7.19	5.29	< 5.00	CN1CCN(c2ccc(Nc3ncc4nc([S+]([O-])c5ccccc5)n(C5CCCC5)c4n3)cc2)CC1 (stereo not drawn)	Ratio IC50 [4]: 79; Ratio IC50 [5]: >154
6.45			CN(C)CCOc1ccc(Nc2ncc3nc([S+]([O-])c4cccc(F)c4)n(C4CCOCC4)c3n2)cc1 (stereo not drawn)	
6.36			CN1CCN(c2ccc(Nc3ncc4nc([S+]([O-])Cc5ccccc5)n(C5CCOCC5)c4n3)cc2)CC1 (stereo not drawn)	
6.85			CN1CCC(Oc2ccc(Nc3ncc4nc(Sc5ccccc5)n(C5CCOCC5)c4n3)cc2)CC1	
< 5.00			CN1CCN(c2ccc(Nc3ncc4nc([S+]([O-])Cc5cccnc5)n(C5CCOCC5)c4n3)cc2)CC1 (stereo not drawn)	
6.97			CN1CCN(c2ccc(Nc3ncc4nc(SCc5ccccc5)n(C5CCOCC5)c4n3)cc2)CC1	
5.88			CN(C)CCN(C)c1ccc(Nc2ncc3nc([S+]([O-])c4ccccc4)n(C4CCOCC4)c3n2)cc1 (stereo not drawn)	
7.30	< 5.00	< 5.00	CN(C)CCOc1ccc(Nc2ncc3nc([S+]([O-])c4ccccc4)n(C4CCOCC4)c3n2)cc1 (stereo not drawn)	Ratio IC50 [4]: >198; Ratio IC50 [5]: >198
5.89			CN(C)C1CCN(c2ccc(Nc3ncc4nc([S+]([O-])c5ccccc5)n(C5CCOCC5)c4n3)cc2)CC1 (stereo not drawn)	
